Among the data in ChEMBL document CHEMBL1146497, “Antifouling activity of brominated cyclopeptides from the marine sponge Geodia barretti” (J Nat Prod, 2004) are Activity and LC50 values, retold here.

Activity calls are given as the source filed them. The rule behind the calls is not given here.

A word on the LC50: it is the concentration lethal to half of the exposed cells or organisms.

Holding throughout (type): functional, organism-based
Test [1] relates to Amphibalanus improvisus. Kind of test: Antifouling activity against Balanus improvisus […] assessed as inhibition of cyprid larval settlement at 0.1 to 10 uM after 3 to 4 days relative to control. The procedure, abridged:
(§1)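 Competent Balanus improvisus cyprids (20 ± 2 per dish) in 10 mL filtered seawater (0.2 µm) containing test substance, dissolved first in milliQ water. Four replicate dishes per concentration, with filtered-seawater dishes as controls. Settled, living unsettled and dead cyprids were scored as percentages.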

The subject of test [2] is Amphibalanus improvisus. Put plainly: Antifouling activity against Balanus improvisus […] assessed as inhibition of cyprid larval settlement at 1.9 uM after 3 to 4 days relative to control. Summed up:
as §1

The subject of test [3] is Amphibalanus improvisus. Put plainly: Antifouling activity against Balanus improvisus […] assessed as inhibition of cyprid larval settlement. Summed up: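 Competent B. improvisus cyprids (20 ± 2 per dish) were exposed in 10 mL filtered seawater (0.2 µm), with four replicates and filtered-seawater controls. Test substances were dissolved in milliQ water and diluted into seawater as three tenfold concentration steps. Settled, living-unsettled and dead cyprids were scored as percentages.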

For `NC(Cc1c[nH]c2cc(Br)ccc12)C(=O)O` (racemic), in test [1], the outcome was inactive. `NC(Cc1c[nH]c2ccc(Br)cc12)C(=O)O` (racemic): in test [1], the outcome was inactive. For the molecule `N=C(N)NCCC[C@@H]1NC(=O)/C(=C/c2c[nH]c3cc(Br)ccc23)NC1=O.O=C(O)C(F)(F)F`, the outcome in test [2] and in test [1] was Active. Besides, the LC50 in test [3] turned out to be 0.4 µg/mL. On to `N[C@@H](Cc1c[nH]c2ccccc12)C(=O)O`, for which, in test [1], the result was inactive. Turning to `N=C(N)NCCC[C@H](N)C(=O)O`, the outcome in test [1] was inactive.

Turning to `N=C(N)NCCCC1NC(=O)C(Cc2c[nH]c3cc(Br)ccc23)NC1=O.O=C(O)C(F)(F)F` (stereo unspecified), in test [3], the LC50 was 4 µg/mL. Moreover, the outcome in test [1] was Active. Turning to tributyltin-oxide, in test [3], the LC50 turned out to be 0.09 µg/mL.

On to `NC(Cc1c[nH]c2cc(F)ccc12)C(=O)O` (racemic), for which the result in test [1] was inactive.
